From ChEMBL document CHEMBL1139262, “Design, synthesis, and evaluation of 5-sulfamoyl benzimidazole derivatives as novel angiotensin II receptor antagonists” (Bioorg Med Chem, 2008) come the findings set out here.

Structures are written as SMILES.

In test [1] the target is T1, Type-1 angiotensin II receptor A (Rattus norvegicus) (UniProt P25095).
T1 sequence (whole entry): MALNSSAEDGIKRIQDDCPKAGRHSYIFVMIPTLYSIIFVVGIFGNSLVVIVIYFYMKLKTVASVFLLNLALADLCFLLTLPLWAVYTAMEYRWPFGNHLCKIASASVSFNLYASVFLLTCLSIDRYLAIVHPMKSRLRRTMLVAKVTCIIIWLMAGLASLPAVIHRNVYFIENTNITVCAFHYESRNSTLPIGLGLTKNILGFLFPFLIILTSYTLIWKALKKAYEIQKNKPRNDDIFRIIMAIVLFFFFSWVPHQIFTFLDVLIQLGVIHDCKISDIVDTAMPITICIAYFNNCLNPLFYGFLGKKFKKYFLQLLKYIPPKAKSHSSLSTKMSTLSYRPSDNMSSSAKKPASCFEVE
The test can be described thus: (§1) Antagonist activity at AT1 receptor in rat aortic rings. The test is classed as functional. The method in brief:
(§2)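 Isolated rat aortic ring in 10 ml bath of Krebs–Henseleit at 37 °C, pH 7.4, oxygenated, under 1 g tension. Ang II cumulative curve in 0.5-log steps (1 × 10−10 to 1 × 10−5), repeated after 15 min antagonist exposure at 1, 3 or 10 nmol. Response taken as % of maximal Ang II tension.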

The target in test [2] is T2, Type-1 angiotensin II receptor A (Rattus norvegicus, UniProt P25095).
T2 sequence (P25095 whole entry): T1 sequence (whole entry)
The description is as §1. The test is classed as functional. Conditions: read-out: pA2 (converted). The gist of the method: as §2

The test system of test [3] is Rattus norvegicus. As to the kind of experiment: Antihypertensive effect in desoxycortisone acetate-induced hypertensive rat assessed as maximum decrease in mean arterial blood pressure at 3 mg/kg, ip after 6 hrs. It counts as functional, Artery. The settings on record: route intraperitoneal. The method in brief:
(§3)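 Hypertension induced by uninephrectomy plus DOCA 40 mg kg−1 sc twice weekly for up to six weeks, with 1.0% NaCl and 0.2% KCl in drinking water; sham rats got tap water. Compound given ip, and mean arterial blood pressure measured 6 h after dosing. Activity expressed as fall in MABP.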

Test [4] has as its system Rattus norvegicus. As to the kind of experiment: Antihypertensive effect in desoxycortisone acetate-induced hypertensive rat assessed as maximum decrease in mean arterial blood pressure at 5 mg/kg, ip after 6 hrs. It counts as functional, Artery. The settings on record: route intraperitoneal. The method in brief: as §3

Consider `CCCCc1nc2cc(S(=O)(=O)NCC)ccc2n1Cc1ccc(-c2ccccc2C(=O)O)cc1`, for which, in test [1], the pA10 came out at 6.2. Also, the Kb in test [2] was 79.4 nM. For the same compound, the Activity with Rattus norvegicus [3] is on record as 49.9 mmHg.

`CCOc1nc2cccc(C(=O)O)c2n1Cc1ccc(-c2ccccc2-c2nnn[nH]2)cc1` registered a pA10 in test [1] of 6.7. The Kb in test [2] was 3.16 nM. Besides, the Activity in the test with Rattus norvegicus [4] is recorded as 56.2 mmHg.

The compound `CCCCc1nc2cc(S(=O)(=O)NC(C)(C)C)ccc2n1Cc1ccc(-c2ccccc2C(=O)O)cc1` yielded a pA10 in test [1] of 5.4. In test [2], the Kb was 3.98 nM. In addition, the Activity with Rattus norvegicus [3] was found to be 62.4 mmHg.

`CCCCc1nc2cc(S(=O)(=O)NC3CCCCC3)ccc2n1Cc1ccc(-c2ccccc2C(=O)O)cc1` registered a pA10 in test [1] of 5.7. In addition, the Kb in test [2] was 12.6 nM. In addition, in the test on Rattus norvegicus [3], the Activity is recorded as 64.4 mmHg.

In test [1], `CCCCc1nc2cc(S(N)(=O)=O)ccc2n1Cc1ccc(-c2ccccc2C(=O)O)cc1` had a pA10 of 6.1. The Kb in test [2] was 200 nM. In addition, in the test with Rattus norvegicus [3], the Activity is listed as 51.4 mmHg.

In turn, `CCCCc1nc(Cl)c(CO)n1Cc1ccc(-c2ccccc2-c2nnn[nH]2)cc1` [LOSARTAN] registered a pA10 in test [1] of 7.1. Also, the Activity in the test with Rattus norvegicus [4] was found to be 58.3 mmHg.

In turn, `CCCCc1nc2cc(S(=O)(=O)NCCC)ccc2n1Cc1ccc(-c2ccccc2C(=O)O)cc1` displayed a pA10 in test [1] of 6.4. The Kb in test [2] was 79.4 nM. For the same compound, the Activity in the test with Rattus norvegicus [3] is reported as 50.2 mmHg.

`CCCCc1nc2cc(S(=O)(=O)NC(C)C)ccc2n1Cc1ccc(-c2ccccc2C(=O)O)cc1` came in with a pA10 in test [1] of 6.3. The Kb in test [2] is 63.1 nM. For the same compound, the Activity in the test on Rattus norvegicus [3] is recorded as 51.7 mmHg.

Regarding `CCCCc1nc2ccccc2n1Cc1ccc(-c2ccccc2C(=O)O)cc1`, the pA10 in test [1] was found to be 6.7. In addition, the Kb in test [2] is 3.16 nM.

On to `CCCCNS(=O)(=O)c1ccc2c(c1)nc(CCCC)n2Cc1ccc(-c2ccccc2C(=O)O)cc1`, for which, in test [1], the pA10 came to 6.2. Besides, the Kb in test [2] was 100 nM. Also, the Activity with Rattus norvegicus [3] is given as 47.6 mmHg.

On to `CCCCc1nc2cc(S(=O)(=O)O)ccc2n1Cc1ccc(-c2ccccc2C(=O)O)cc1`, for which the pA10 in test [1] came out at 5.8. Moreover, in test [2], the Kb was 251 nM. The Activity in the test on Rattus norvegicus [3] was 44.7 mmHg.

In test [1], `CCCCc1nc2cc(S(=O)(=O)NC)ccc2n1Cc1ccc(-c2ccccc2C(=O)O)cc1` yielded a pA10 of 6.3. The Kb in test [2] is 126 nM. Also, the Activity in the test on Rattus norvegicus [3] came out at 52.5 mmHg.
